Reference: ChEMBL document CHEMBL4014310, “Selective IKur Inhibitors for the Potential Treatment of Atrial Fibrillation: Optimization of the Phenyl Quinazoline Series Leading to Clinical Candidate 5-[5-Phenyl-4-(pyridin-2-ylmethylamino)quinazolin-2-yl]pyridine-3-sulfonamide” (J Med Chem, 2017)
Calls of active or inactive are those of the source. The calls are words filed in the database; no cut-off is given here.

Experiments:
[1] = AUC in dog at 0.1 mg/kg, iv or 1 mg/kg, po; format: ADME, organism-based, Canis lupus familiaris; conditions: in vivo
Summary of the method: (§1)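 Single-dose PK study in mouse and rat (2 mg/kg iv, 5 mg/kg po), cynomolgus monkey (1 mg/kg iv and po) and dog (0.1 mg/kg iv, 1 mg/kg po). Dosing vehicle was 1:4:5 EtOH/propylene glycol/PEG400. Clearance, Vss, half-life, Cmax, Tmax, AUC (μM h) and oral %F were derived from plasma levels.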

Oryctolagus cuniculus [2] = experiment: Antiatrial fibrillation activity in methoxamine-sensitised rabbit assessed as increase in atrial effective refractory period at 0.17 mg/kg, iv administered as 30 mins infusion relative to control; format: functional
Summary of the method: (§2)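 Rabbit, iv infusion of compound in DMF (0.17 mg/mL) with a 0.17 mg/kg maintenance dose. AERP was normalized to DMF vehicle, with time counted from the start of the maintenance infusion. Tissues were collected after 30 min. n = 3 rabbits; means ± standard error.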

[3] = Clearance in rat at 2 mg/kg, iv or 5 mg/kg, po; format: ADME, organism-based; conditions: in vivo; summary of the method: as §1
[4] = Solubility of the compound in pH 1 to 8 solution using crystalline form; format: physicochemical
Plasma [5] = experiment: Plasma concentration in pacing-induced mongrel dog heart failure model at 0.3 mg/kg, po; format: ADME, organism-based, Canis lupus familiaris; conditions: in vivo
Summary of the method: (§3)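 Simultaneous atrio-ventricular pacing dog model used to measure AF inducibility. Dogs were dosed orally at 0.1 mg/kg (n = 5) or 0.3 mg/kg (n = 6) in 10% EtOH/40% propylene glycol/50% PEG 400, and plasma concentration was measured alongside AF inductions and QTc.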

[6] = Cmax in rat at 2 mg/kg, iv or 5 mg/kg, po; format: ADME, organism-based; conditions: in vivo; summary of the method: as §1
[7] = AUC in rat at 2 mg/kg, iv or 5 mg/kg, po; format: ADME, organism-based; conditions: in vivo; summary of the method: as §1
[8] = AUC in mouse at 2 mg/kg, iv or 5 mg/kg, po; format: ADME, organism-based; conditions: in vivo; summary of the method: as §1
Oryctolagus cuniculus [9] = experiment: Antiatrial fibrillation activity in methoxamine-sensitised rabbit assessed as increase in atrial effective refractory period at 1 mg/kg, iv administered as 30 mins infusion relative to control; format: functional
Summary of the method: (§4)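 Rabbit, iv dosing at 1 or 3 mg/kg. AERP was measured at 10, 20 and 30 min time points as % prolongation, and plasma compound concentration was measured at the same time points and correlated with the AERP change.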

Oryctolagus cuniculus [10] = experiment: Antiatrial fibrillation activity in methoxamine-sensitised rabbit assessed as increase in atrial effective refractory period at 1 mg/kg, iv administered as 20 mins infusion relative to control; format: functional; summary of the method: as §4
[11] = Cmax in cynomolgus monkey at 1 mg/kg, iv or 1 mg/kg, po; format: ADME, organism-based, Macaca fascicularis; conditions: in vivo; summary of the method: as §1
[12] = Oral bioavailability in rat at 5 mg/kg; format: ADME, organism-based; conditions: in vivo
Summary of the method: (§5)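 Single-dose PK in mouse and rat (2 mg/kg iv, 5 mg/kg po), cynomolgus monkey (1 mg/kg iv and po) and dog (0.1 mg/kg iv, 1 mg/kg po). Dosing vehicle was 1:4:5 EtOH/propylene glycol/PEG400. Parameters reported: clearance, Vss, half-life, Cmax, Tmax, AUC and oral bioavailability.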

[13] = Clearance in cynomolgus monkey at 1 mg/kg, iv or 1 mg/kg, po; format: ADME, organism-based, Macaca fascicularis; conditions: in vivo; summary of the method: as §1
Oryctolagus cuniculus [14] = experiment: Antiatrial fibrillation activity in methoxamine-sensitised rabbit assessed as plasma concentration required to show increase in atrial effective refractory period at 0.17 mg/kg, iv measured 30 mins post infusion; format: functional, organism-based; summary of the method: as §2
[15] = Tmax in rat at 2 mg/kg, iv or 5 mg/kg, po; format: ADME, organism-based; conditions: in vivo; summary of the method: as §5
Plasma [16] = experiment: Plasma concentration in pacing-induced mongrel dog heart failure model at 0.1 mg/kg, po; format: ADME, organism-based, Canis lupus familiaris; conditions: in vivo; summary of the method: as §3
[17] = Protein binding in rat plasma; format: ADME, cell-free; conditions: read-out: PPB
Oryctolagus cuniculus [18] = experiment: Antiatrial fibrillation activity in methoxamine-sensitised rabbit assessed as increase in atrial effective refractory period at 0.17 mg/kg, iv administered as 1 min infusion relative to control; format: functional; summary of the method: as §2
[19] = Ratio of drug level in Sprague-Dawley rat brain to plasma at 3 mg/kg, iv administered as 10 mins infusion by LC-MS/MS analysis; format: ADME, organism-based; conditions: brain and plasma, read-out: BPR
[20] = biological target: Potassium voltage-gated channel subfamily A member 5 (Homo sapiens, UniProt P22460); experiment: Inhibition of recombinant human Kv1.5 expressed in mouse L929 cells by patch clamp assay; format: cell-based
Potassium voltage-gated channel subfamily A member 5, sequence (P22460 whole entry): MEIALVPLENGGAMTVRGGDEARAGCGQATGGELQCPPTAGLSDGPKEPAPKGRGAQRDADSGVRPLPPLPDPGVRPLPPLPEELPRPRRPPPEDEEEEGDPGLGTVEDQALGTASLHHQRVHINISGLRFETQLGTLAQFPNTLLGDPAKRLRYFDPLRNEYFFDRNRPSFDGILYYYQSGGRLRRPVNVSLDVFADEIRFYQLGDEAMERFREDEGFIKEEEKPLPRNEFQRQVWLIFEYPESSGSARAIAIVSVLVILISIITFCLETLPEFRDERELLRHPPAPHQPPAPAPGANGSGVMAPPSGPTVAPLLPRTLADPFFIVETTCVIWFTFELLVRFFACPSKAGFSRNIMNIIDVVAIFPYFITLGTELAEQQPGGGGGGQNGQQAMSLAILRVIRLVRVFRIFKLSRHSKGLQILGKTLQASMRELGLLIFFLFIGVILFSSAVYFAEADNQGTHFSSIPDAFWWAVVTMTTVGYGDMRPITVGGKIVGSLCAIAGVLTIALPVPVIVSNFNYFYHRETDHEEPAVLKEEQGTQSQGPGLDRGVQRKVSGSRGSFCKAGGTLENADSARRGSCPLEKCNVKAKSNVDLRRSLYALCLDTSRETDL
Summary of the method: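 Whole-cell patch clamp of IKur current in mouse L-929 cells transfected with human KV1.5 and stably expressing the channel.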

Oryctolagus cuniculus [21] = experiment: Antiatrial fibrillation activity in methoxamine-sensitised rabbit assessed as increase in atrial effective refractory period at 0.17 mg/kg, iv administered as 15 mins infusion relative to control; format: functional; summary of the method: as §2
[22] = Inhibition of calcium channel (unknown origin); design: species or system Homo sapiens
Oryctolagus cuniculus [23] = experiment: Antiatrial fibrillation activity in methoxamine-sensitised rabbit assessed as increase in atrial effective refractory period at 3 mg/kg, iv administered as 30 mins infusion relative to control; format: functional; summary of the method: as §4
[24] = Volume of distribution at steady state in rat at 2 mg/kg, iv or 5 mg/kg, po; format: ADME, organism-based; conditions: in vivo, read-out: Vdss; summary of the method: as §5
Oryctolagus cuniculus [25] = experiment: Effect on ventricle effective refractory period in methoxamine-sensitised rabbit at 3 mg/kg, iv administered as 10 to 30 mins infusion; format: ADME, organism-based; conditions: in vivo
Oryctolagus cuniculus [26] = experiment: Antiatrial fibrillation activity in methoxamine-sensitised rabbit assessed as plasma concentration required to show increase in atrial effective refractory period at 0.17 mg/kg, iv administered as 15 mins infusion; format: functional, organism-based; summary of the method: as §2
Salmonella typhimurium = experiment: Genotoxicity in Salmonella typhimurium by Ames test; format: toxicity; conditions: salmonella enterica subsp. enterica serovar typhimurium
Canis familiaris = experiment: Antiarrhythmic activity in mongrel dog heart failure model assessed as reduction in pacing-induced total atrial fibrillation duration at 0.1 to 0.3 mg/kg, po; format: functional, organism-based; conditions: Canis lupus familiaris
Summary of the method: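 Simultaneous atrio-ventricular pacing dog model of atrial arrhythmia. Compound was given orally at 0.1 or 0.3 mg/kg in 10% EtOH/40% propylene glycol/50% PEG 400. AF inducibility was scored as mean number of AF inductions and total AF duration, with QTc monitored and plasma concentration measured. n = 7 control, 5 (0.1 mg/kg) and 6 (0.3 mg/kg) dogs.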

[27] = Plasma concentration in methoxamine-sensitised rabbit at 3 mg/kg, iv administered as 20 mins infusion; format: ADME, organism-based, Oryctolagus cuniculus
[28] = Plasma concentration in methoxamine-sensitised rabbit at 1 mg/kg, iv administered as 30 mins infusion; format: ADME, organism-based, Oryctolagus cuniculus
[29] = Half life in rat at 2 mg/kg, iv or 5 mg/kg, po; format: ADME, organism-based; conditions: in vivo; summary of the method: as §1
[30] = Inhibition of sodium channel (unknown origin); design: species or system Homo sapiens
[31] = Plasma concentration in methoxamine-sensitised rabbit at 1 mg/kg, iv administered as 20 mins infusion; format: ADME, organism-based, Oryctolagus cuniculus
[32] = Volume of distribution at steady state in cynomolgus monkey at 1 mg/kg, iv or 1 mg/kg, po; format: ADME, organism-based, Macaca fascicularis; conditions: in vivo, read-out: Vdss; summary of the method: as §5
[33] = Volume of distribution at steady state in dog at 0.1 mg/kg, iv or 1 mg/kg, po; format: ADME, organism-based, Canis lupus familiaris; conditions: in vivo, read-out: Vdss; summary of the method: as §5
[34] = Plasma concentration in methoxamine-sensitised rabbit at 3 mg/kg, iv administered as 30 mins infusion; format: ADME, organism-based, Oryctolagus cuniculus
[35] = Half life in cynomolgus monkey at 1 mg/kg, iv or 1 mg/kg, po; format: ADME, organism-based, Macaca fascicularis; conditions: in vivo; summary of the method: as §1

AUC [1]: 590 µM·h
clearance [3]: 3.3 mL/min/kg
solubility [4]: Soluble
concentration (Plasma [5]): 1840 nM
Cmax [6]: 7900 nM
AUC [7]: 49 µM·h
AUC [8]: 21 µM·h
Cmax [11]: 900 nM
bioavailability [12]: 100%
clearance [13]: 3.2 mL/min/kg
Tmax [15]: 2.6 h
concentration (Plasma [16]): 470 nM
fraction unbound [17]: < 0.01
Kp at 10 min [19]: 0.1
IC50 [20]: 0.046 to 0.05 µM
IC50 [22]: > 10 µM
Vd [24]: 0.9 L/kg
half-life [29]: 3.2 h
IC50 [30]: > 10 µM
Vd [32]: 1.2 L/kg
Vd [33]: 0.2 L/kg
half-life [35]: 4.6 h
Compound: NS(=O)(=O)c1cncc(-c2nc(NCc3ccccn3)c3c(-c4ccccc4)cccc3n2)c1 [BMS-919373]
Activity (Oryctolagus cuniculus [2]): 12.7%
Activity (Oryctolagus cuniculus [9]): 10.7%
Activity (Oryctolagus cuniculus [10]): 10.6%
Cp (Oryctolagus cuniculus [14]): 0.09 µM
Activity (Oryctolagus cuniculus [18]): 9.9%
Activity (Oryctolagus cuniculus [21]): 11%
Activity (Oryctolagus cuniculus [23]): 21.6 - 22%
Activity (Oryctolagus cuniculus [25]): Non-Toxic
Cp (Oryctolagus cuniculus [26]): 0.16 µM
Activity (Salmonella typhimurium): Non-Toxic
Activity (Canis familiaris): Active
concentration at 20 min [27]: 3600 nM
concentration at 0.5 h [28]: 1300 nM
concentration at 20 min [31]: 1100 nM
concentration at 0.5 h [34]: 3300 nM
